What was measured:
[1] = Solvent- and light-mediated curcumin degradation; type: physicochemical; conditions: absolute ethanol, 10 μM curcumin, absorbance 420 nm
Method in brief: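 Test compound: 5 mM methanol stock diluted to 10 μM in absolute ethanol. Samples were held at room temperature either in darkness or under a 100 W lamp. Absorbance maximum at 420 nm was recorded at intervals within 30 min. Degradation rate was taken from the initial slope of a best-fit line.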

[2] = Effect of temperature on hydrolytic stability of curcumin; type: physicochemical; conditions: 80°C, 10 μM curcumin, 20 mM sodium phosphate buffer pH 7.0, 60 min, darkness
Method in brief: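 Test compound: 1 mM methanol stock diluted to 10 μM in 20 mM sodium phosphate buffer pH 7.0. Kept in darkness at 4, 25, 37 or 80 °C for up to 60 min and sampled at set intervals. Fluorescence spectra were taken at excitation 420 nm, emission 440–700 nm, with slits 10/20. Maximum emission was followed over time, and the decomposition rate was taken from the initial slope of a linear fit.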

native (unmodified) BSA = native (unmodified) BSA (Bos taurus, UniProt P02769); test: Intrinsic fluorescence quenching, binding constant and thermodynamics; design: species or system Bovine; conditions: unmodified albumin
native (unmodified) BSA, sequence (P02769 25-607): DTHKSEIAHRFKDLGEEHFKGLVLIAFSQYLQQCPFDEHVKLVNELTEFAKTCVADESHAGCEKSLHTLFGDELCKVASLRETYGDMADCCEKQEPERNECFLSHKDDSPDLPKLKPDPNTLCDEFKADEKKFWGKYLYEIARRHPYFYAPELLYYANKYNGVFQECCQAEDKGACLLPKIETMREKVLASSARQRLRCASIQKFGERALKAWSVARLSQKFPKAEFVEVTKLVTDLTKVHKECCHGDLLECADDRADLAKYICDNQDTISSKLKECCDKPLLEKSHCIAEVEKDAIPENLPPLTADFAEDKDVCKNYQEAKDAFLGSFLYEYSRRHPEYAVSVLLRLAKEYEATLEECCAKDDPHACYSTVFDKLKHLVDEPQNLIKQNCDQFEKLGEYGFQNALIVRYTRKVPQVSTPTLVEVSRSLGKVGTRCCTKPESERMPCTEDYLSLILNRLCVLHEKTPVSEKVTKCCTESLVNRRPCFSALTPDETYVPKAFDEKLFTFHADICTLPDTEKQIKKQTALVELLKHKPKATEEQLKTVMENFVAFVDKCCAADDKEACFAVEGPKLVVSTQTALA

[3] = molecular target: modified (acetylated) BSA (Bos taurus, UniProt P02769); test: Intrinsic fluorescence quenching, binding constant and thermodynamics; design: species or system Bovine; conditions: modified albumin
modified (acetylated) BSA, sequence (P02769 25-607): as above
Method in brief: (§1)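 Proteins were acetylated at 10% w/v in water, 30 °C, pH 7.5–8.5, with acetic anhydride 0.5 g/g protein added over 30–90 min. They were dialysed 24 h against 20 mM phosphate pH 7.0, and lysine modification was checked by TNBS. β-lg was purified from cow milk (>97% by SDS-PAGE). Protein (1 μM) was mixed 1 min with test compound (0–2 μM). Intrinsic fluorescence was read at ex 290, em 310–700 nm. Kb and n came from a double-log Stern–Volmer plot, ΔH°/ΔS° from van't Hoff, and ΔG° from Gibbs.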

native (unmodified) β-lg = molecular target: T1, native (unmodified) β-lg (Bos taurus, UniProt P02754); test: Intrinsic fluorescence quenching, binding constant and thermodynamics; design: species or system Bovine; conditions: unmodified B-LG
T1 sequence (P02754 17-178): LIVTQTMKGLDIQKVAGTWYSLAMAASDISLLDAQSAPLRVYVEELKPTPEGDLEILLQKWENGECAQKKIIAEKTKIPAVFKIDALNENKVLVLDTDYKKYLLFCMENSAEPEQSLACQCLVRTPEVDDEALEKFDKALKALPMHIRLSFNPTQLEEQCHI
Method in brief: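 Unmodified protein was used; β-lg was purified from fresh cow milk (>97% by SDS-PAGE). Protein (1 μM) in 20 mM sodium phosphate pH 7.0 was co-incubated 1 min with test compound (0–2 μM). Quenching was read at excitation 290 nm, emission 310–700 nm, slits 5/10 nm. Kb and n came from a modified Stern–Volmer double-log plot, ΔH° and ΔS° from the van't Hoff ln Kb vs 1/T slope and intercept, and ΔG° from the Gibbs equation. Data points are means of three determinations.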

[4] = molecular target: T2, modified (acetylated) β-lg (Bos taurus, UniProt P02754); test: Intrinsic fluorescence quenching, binding constant and thermodynamics; design: species or system Bovine; conditions: modified B-LG
T2 sequence (P02754 17-178): T1 sequence (P02754 17-178)
Method in brief: as §1

SKNMC cells = test: MTT assay, in vitro anti-cancer activity; type: cell-based, human; conditions: 44 µM, 24 h
Method in brief: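 SKNMC cells were grown in DMEM with 10% FBS and 1% penicillin–streptomycin at 37 °C, 5% CO2, 95% humidity. They were seeded at 20,000/well and pre-incubated 24 h. Medium was replaced with protein-free DMEM, and test compound in DMSO (0–50 μM), alone or protein-complexed, was added for 24 h. MTT (0.5 mg/mL) was added for 4 h, formazan was dissolved in DMSO, and A570 was read. Viability is relative to untreated cells; three separate experiments.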

PC12 cells = test: Intracellular ROS; type: cell-based, rat; conditions: 1 μM curcumin pretreatment 6 h, H2O2 125 μM 16 h, DCFH-DA
Method in brief: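 PC12 cells were seeded at 20,000/well and pre-incubated 24 h, then switched to protein-free DMEM. They were pretreated 6 h with 1 μM test compound or its protein complex, then exposed to freshly prepared H2O2 (125 μM) for 16 h. DCFH-DA (10 μM) was added for 45 min at 37 °C. Cells were washed twice in PBS, and DCF fluorescence (ex 480/488, em 540/525 nm) was read by microplate reader. Controls were DMSO-treated cells. Results are mean ± S.E.M. of three experiments.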

[5] = ref 3b; cited from earlier work
[6] = physiological pH; cited from earlier work
[7] = extremely safe even at very high doses; cited from earlier work
[8] = phase I trial, oral administration of 3.6 g/day; cited from earlier work
[9] = without and in the presence of β-lg; ref 10d; cited from earlier work

degradation in non-aqueous solvent [1]: did not degrade
initial curcumin population remained intact [2]: more than 40%
ΔG° (native (unmodified) BSA; 310 K (per Table S1)): -9.1702 ± 0.2751 kcal/mol
N (number of curcumin binding sites) (native (unmodified) BSA; Table 1): 1.249±0.02
ΔH° (native (unmodified) BSA; van't Hoff, 277-310 K): 6.4971 ± 0.195 kcal/mol
ΔS° (native (unmodified) BSA; van't Hoff, 277-310 K): 0.212±0.002 J mol^-1·K^-1
ΔG° ([3]; 310 K (per Table S1)): -4.6953 ± 0.141 kcal/mol
N (number of curcumin binding sites) ([3]; Table 1): 0.975±0.015
ΔH° ([3]; van't Hoff, 277-310 K): -8.1783 ± 0.163 kcal/mol
ΔS° ([3]; van't Hoff, 277-310 K): -0.047±0.001 J mol^-1·K^-1
ΔG° (native (unmodified) β-lg; 310 K (per Table S1)): -7.0335 ± 0.4218 kcal/mol
N (number of curcumin binding sites) (native (unmodified) β-lg; Table 1): 1.145±0.034
ΔH° (native (unmodified) β-lg; van't Hoff, 277-310 K): -6.4892 ± 0.195 kcal/mol
ΔS° (native (unmodified) β-lg; van't Hoff, 277-310 K): 0.007±0.001 J mol^-1·K^-1
ΔG° ([4]; 310 K (per Table S1)): -9.6836 ± 0.387 kcal/mol
N (number of curcumin binding sites) ([4]; Table 1): 1.347±0.042
ΔH° ([4]; van't Hoff, 277-310 K): 2.227 ± 0.0225 kcal/mol
ΔS° ([4]; van't Hoff, 277-310 K): 0.161±0.006 J mol^-1·K^-1
Substance: 1,7-bis(4-hydroxy-3-methoxyphenyl)-1,6- heptadiene-3,5-dione [curcumin]
cell viability (SKNMC cells): 88%
effect on H2O2-induced intracellular ROS levels (PC12 cells): significantly reduced
solubility in water [5]: about 11 ng/mL
time to molecular fragmentation and degradation by hydrolysis [6]: ≤ 30 min
safe dose [7]: 8 to 12 g/day
concentration of curcumin in plasma [8]: 11.1 nM
concentration of curcumin in target tissues [8]: 1300 nM
curcumin half-life [9]: 30.8 min

— article PMC6416488 (Protein and Peptide Letters, 2019)
